{"source": "ChEMBL document CHEMBL4414574", "about": "“Structure-Based Discovery and Development of a Series of Potent and Selective Bromodomain and Extra-Terminal Protein Inhibitors” (J Med Chem, 2019)", "key": {"BT-549": {"tested_on": "BT-549", "assay": "Antiproliferative activity against human BT549 cells after 72 hrs by CCK8 or SRB assay", "assay_type": "functional, cell-based"}, "[1]": {"assay": "Half life in rat plasma at 10 mg/kg, po", "assay_type": "ADME, organism-based"}, "[2]": {"assay": "Tmax in rat brain at 50 mg/kg, po", "assay_type": "ADME, organism-based", "method_in_brief": "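Rats dosed orally at 50 mg/kg in 1% DMSO/0.5% HPMC; drug measured in plasma and brain.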"}, "[3]": {"target": "ATPase family AAA domain-containing protein 2B (Homo sapiens) (UniProt Q9ULI0)", "assay": "Binding affinity to human partial length ATAD2B (Q955 to R1082 residues) expressed in Escherichia coli BL21 cells assessed as residual binding level at 1 uM measured after 1 hr by quantitative PCR based BROMOscan assay relative to control", "method_in_brief": "(§1)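 A BROMOScan competition-binding panel of 32 bromodomains was run at a single 1 μM compound concentration. Results are primary-screen 'Percent Control', where lower values indicate stronger binding.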"}, "MV4-11 [4]": {"tested_on": "MV4-11", "assay": "Antitumor activity against human MV4-11 cells xenografted in po dosed Balb/c nude mouse assessed as tumor growth inhibition administered once daily and measured twice a week by caliper method", "assay_type": "functional, organism-based"}, "[5]": {"target": "Serine/threonine-protein kinase PLK1 (Homo sapiens) (UniProt P53350)", "sequence (P53350 whole entry)": "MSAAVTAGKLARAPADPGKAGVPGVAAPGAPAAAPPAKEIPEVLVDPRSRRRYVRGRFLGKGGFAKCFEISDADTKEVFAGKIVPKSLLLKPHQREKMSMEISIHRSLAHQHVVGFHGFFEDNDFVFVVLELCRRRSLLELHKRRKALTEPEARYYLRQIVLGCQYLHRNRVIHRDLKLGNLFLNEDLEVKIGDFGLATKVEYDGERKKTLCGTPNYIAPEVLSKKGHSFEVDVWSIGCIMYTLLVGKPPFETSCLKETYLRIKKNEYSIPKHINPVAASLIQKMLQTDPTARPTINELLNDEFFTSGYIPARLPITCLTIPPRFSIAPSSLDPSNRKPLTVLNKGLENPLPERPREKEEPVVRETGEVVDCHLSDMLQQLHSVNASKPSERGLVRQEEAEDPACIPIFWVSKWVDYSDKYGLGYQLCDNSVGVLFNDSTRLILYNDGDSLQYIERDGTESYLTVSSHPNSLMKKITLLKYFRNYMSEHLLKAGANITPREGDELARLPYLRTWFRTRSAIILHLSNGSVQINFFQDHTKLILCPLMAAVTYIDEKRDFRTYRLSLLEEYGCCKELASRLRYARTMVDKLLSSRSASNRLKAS", "assay": "Inhibition of full-length recombinant human His-tagged PLK1 expressed in baculovirus expression system at 10 uM using Ser/Thr 16 Peptide as substrate after 60 mins by Z-LYTE assay relative to control"}, "[6]": {"target": "Bromodomain and PHD finger-containing protein 3 (Homo sapiens) (UniProt Q9ULD4)", "assay": "Binding affinity to human partial length BRPF3 (E588 to G701 residues) expressed in Escherichia coli BL21 cells assessed as residual binding level at 1 uM measured after 1 hr by quantitative PCR based BROMOscan assay relative to control", "method_in_brief": "as §1"}, "[7]": {"assay": "Half life in dog plasma at 1 mg/kg, iv", "assay_type": "ADME, organism-based, Canis lupus familiaris"}, "[8]": {"assay": "AUC (0 to t) in rat plasma at 10 mg/kg, po", "assay_type": "ADME, organism-based", "method_in_brief": "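Compound was given orally or intravenously in 1% DMSO/0.5% HPMC vehicle. Concentrations in plasma, or in brain where stated, gave Tmax, Cmax, T1/2, AUC0-t and AUC0-inf.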"}, "[9]": {"assay": "Cmax in rat plasma at 50 mg/kg, po", "assay_type": "ADME, organism-based", "set-up": "dose 50 mg/kg, route oral"}, "[10]": {"target": "Bromodomain-containing protein 4 (Homo sapiens, UniProt O60885)", "assay": "Inhibition of BRD4 in human MV4-11 cells assessed as reduction in BCL2 phosphorylation at ser70 residues after 24 hrs by Western blot analysis", "assay_type": "cell-based", "method_in_brief": "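MV4-11 cells exposed to graded doses for 24 h; lysates immunoblotted for phospho-BCL2, with GAPDH as loading control.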"}, "[11]": {"target": "Bromodomain-containing protein 2 (Homo sapiens) (UniProt P25440)", "sequence (P25440 whole entry, looked up)": "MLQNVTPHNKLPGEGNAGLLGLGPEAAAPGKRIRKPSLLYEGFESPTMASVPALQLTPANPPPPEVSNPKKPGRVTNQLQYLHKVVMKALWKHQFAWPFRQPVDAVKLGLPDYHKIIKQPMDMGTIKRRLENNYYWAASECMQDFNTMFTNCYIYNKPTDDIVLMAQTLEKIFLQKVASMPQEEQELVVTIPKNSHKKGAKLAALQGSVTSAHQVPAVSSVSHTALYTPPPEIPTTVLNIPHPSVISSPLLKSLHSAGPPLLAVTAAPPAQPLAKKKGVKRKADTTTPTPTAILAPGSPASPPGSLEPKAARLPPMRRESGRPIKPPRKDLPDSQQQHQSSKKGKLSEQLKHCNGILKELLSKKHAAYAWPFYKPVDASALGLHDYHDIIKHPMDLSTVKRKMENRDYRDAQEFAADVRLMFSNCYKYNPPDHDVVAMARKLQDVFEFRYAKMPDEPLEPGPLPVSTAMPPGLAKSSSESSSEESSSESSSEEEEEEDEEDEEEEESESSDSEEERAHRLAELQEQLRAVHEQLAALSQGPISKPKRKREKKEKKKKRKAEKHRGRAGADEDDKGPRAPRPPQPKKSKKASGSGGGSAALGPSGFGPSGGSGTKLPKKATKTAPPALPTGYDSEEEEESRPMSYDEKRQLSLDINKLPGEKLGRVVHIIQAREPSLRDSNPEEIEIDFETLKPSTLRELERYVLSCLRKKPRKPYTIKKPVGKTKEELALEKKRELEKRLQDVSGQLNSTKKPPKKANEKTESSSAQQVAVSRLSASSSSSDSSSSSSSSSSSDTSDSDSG", "assay": "Inhibition of BRD2 bromodomain 1 (unknown origin)"}, "[12]": {"target": "Bromodomain and WD repeat-containing protein 1 (Homo sapiens) (UniProt Q9NSI6)", "sequence (Q9NSI6 whole entry, the tested form may be a part)": "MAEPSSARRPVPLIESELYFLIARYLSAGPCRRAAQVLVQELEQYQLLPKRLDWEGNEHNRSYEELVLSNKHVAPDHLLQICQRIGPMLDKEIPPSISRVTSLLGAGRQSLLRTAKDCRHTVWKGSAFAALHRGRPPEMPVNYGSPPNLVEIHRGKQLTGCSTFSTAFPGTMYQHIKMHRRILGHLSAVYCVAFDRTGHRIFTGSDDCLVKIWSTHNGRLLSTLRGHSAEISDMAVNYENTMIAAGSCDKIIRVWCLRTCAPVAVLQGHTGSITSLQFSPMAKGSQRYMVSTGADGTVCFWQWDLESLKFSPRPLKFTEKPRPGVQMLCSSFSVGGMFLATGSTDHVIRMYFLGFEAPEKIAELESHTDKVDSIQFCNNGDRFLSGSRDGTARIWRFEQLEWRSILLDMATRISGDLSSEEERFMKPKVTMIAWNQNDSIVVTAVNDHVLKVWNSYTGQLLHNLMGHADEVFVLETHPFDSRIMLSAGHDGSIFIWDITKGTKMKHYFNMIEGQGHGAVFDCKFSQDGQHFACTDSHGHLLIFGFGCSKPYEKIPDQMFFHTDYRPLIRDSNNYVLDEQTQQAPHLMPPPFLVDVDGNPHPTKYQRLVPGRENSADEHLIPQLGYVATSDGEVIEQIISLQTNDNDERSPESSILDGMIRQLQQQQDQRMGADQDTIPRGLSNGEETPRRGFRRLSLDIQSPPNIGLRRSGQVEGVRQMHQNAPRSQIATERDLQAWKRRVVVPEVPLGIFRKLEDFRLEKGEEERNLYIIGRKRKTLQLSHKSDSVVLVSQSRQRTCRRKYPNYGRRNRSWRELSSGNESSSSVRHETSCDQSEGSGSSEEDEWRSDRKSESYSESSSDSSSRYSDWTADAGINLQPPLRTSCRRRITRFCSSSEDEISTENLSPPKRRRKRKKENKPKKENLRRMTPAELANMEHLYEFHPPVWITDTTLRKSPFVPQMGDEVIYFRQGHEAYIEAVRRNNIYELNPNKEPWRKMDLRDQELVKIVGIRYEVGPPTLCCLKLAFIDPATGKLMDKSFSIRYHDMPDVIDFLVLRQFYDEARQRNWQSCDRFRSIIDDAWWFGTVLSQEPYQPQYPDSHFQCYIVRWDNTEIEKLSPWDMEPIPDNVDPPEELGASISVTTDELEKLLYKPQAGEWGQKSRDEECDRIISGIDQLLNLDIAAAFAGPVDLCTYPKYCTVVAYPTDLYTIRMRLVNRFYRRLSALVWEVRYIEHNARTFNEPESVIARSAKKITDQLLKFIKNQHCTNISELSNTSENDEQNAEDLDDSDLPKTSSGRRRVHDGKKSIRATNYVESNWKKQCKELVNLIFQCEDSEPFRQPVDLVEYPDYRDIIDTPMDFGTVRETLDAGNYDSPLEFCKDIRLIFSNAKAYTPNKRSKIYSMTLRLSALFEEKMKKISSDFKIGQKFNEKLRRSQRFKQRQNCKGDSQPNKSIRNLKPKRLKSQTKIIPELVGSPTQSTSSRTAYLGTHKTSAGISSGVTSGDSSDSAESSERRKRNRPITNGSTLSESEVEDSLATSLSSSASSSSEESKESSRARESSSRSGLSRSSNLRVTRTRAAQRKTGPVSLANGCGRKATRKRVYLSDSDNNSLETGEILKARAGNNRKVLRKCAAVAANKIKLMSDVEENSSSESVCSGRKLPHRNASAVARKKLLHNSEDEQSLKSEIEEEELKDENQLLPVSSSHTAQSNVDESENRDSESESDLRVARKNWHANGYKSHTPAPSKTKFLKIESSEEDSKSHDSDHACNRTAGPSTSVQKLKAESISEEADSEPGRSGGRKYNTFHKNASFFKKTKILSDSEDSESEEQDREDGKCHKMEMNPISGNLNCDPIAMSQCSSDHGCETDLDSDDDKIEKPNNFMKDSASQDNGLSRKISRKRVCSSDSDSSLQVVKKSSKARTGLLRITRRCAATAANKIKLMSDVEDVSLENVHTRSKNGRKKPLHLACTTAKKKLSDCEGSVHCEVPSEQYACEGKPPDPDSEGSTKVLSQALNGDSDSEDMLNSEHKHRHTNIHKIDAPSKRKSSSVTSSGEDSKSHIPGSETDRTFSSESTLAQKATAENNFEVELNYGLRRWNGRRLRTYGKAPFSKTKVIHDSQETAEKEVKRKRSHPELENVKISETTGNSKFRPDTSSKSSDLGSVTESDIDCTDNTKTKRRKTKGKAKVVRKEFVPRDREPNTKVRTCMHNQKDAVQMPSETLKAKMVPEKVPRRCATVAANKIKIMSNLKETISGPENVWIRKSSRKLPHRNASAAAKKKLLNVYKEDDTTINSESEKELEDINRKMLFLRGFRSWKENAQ", "assay": "Binding affinity to human partial length BRWD1 (A1310 to E1430 residues) expressed in Escherichia coli BL21 cells assessed as residual binding level at 1 uM measured after 1 hr by quantitative PCR based BROMOscan assay relative to control", "method_in_brief": "as §1"}, "Cytochrome P450 2D6": {"target": "Cytochrome P450 2D6 (Homo sapiens, UniProt P10635)", "sequence (P10635 whole entry)": "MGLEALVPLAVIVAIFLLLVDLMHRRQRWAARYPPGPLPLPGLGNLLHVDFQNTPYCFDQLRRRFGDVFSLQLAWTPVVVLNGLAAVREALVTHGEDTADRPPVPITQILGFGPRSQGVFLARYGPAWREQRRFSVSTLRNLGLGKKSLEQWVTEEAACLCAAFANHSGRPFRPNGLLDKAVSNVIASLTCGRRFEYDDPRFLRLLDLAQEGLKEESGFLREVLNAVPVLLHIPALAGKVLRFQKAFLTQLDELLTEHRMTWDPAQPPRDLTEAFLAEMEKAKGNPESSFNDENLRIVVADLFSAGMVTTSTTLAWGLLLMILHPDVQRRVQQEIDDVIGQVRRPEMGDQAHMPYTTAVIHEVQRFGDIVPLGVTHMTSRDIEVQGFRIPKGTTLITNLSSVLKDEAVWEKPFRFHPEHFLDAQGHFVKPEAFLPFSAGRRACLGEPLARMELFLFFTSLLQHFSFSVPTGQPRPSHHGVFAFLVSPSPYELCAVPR", "assay": "Time-dependent inhibition of CYP2D6 in human liver microsomes at 10 uM using dextromethorphan as substrate preincubated up to 30 mins followed by NADPH generating system addition and measured after 10 mins", "assay_type": "ADME", "method_in_brief": "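Human liver microsomes 0.2 mg/mL, 100 mM phosphate pH 7.4, 10 μM test compound, preincubated 0, 5, 10 and 30 min at 37 °C; then NADPH plus probe cocktail (5 μM midazolam, 50 μM testosterone, 5 μM dextromethorphan, 10 μM diclofenac, 50 μM phenacetin, 50 μM S-(+)-mephenytoin) added; 10 min reaction; kobs in units of 10^-4/min.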"}, "[13]": {"assay": "Clearance in rat liver microsomes", "assay_type": "ADME, Microsome", "details": "read-out: CLH"}, "RKO": {"tested_on": "RKO", "assay": "Induction of cell cycle arrest in human RKO cells assessed as increase in accumulation at G1 phase at 100 nM after 24 hrs by propidium iodide staining based flow cytometric analysis", "assay_type": "functional"}, "[14]": {"assay": "Cmax in rat brain at 50 mg/kg, po", "assay_type": "ADME, organism-based", "set-up": "dose 50 mg/kg, route oral"}, "[15]": {"target": "Nucleosome-remodeling factor subunit BPTF (Homo sapiens) (UniProt Q12830)", "assay": "Binding affinity to human partial length FALZ (S2791 to H2911 residues) expressed in Escherichia coli BL21 cells assessed as residual binding level at 1 uM measured after 1 hr by quantitative PCR based BROMOscan assay relative to control", "method_in_brief": "as §1"}, "[16]": {"assay": "Half life in rat plasma at 50 mg/kg, po", "assay_type": "ADME, organism-based"}, "[17]": {"target": "Proto-oncogene tyrosine-protein kinase Src (Homo sapiens) (UniProt P12931)", "sequence (P12931 2-536 limits assumed)": "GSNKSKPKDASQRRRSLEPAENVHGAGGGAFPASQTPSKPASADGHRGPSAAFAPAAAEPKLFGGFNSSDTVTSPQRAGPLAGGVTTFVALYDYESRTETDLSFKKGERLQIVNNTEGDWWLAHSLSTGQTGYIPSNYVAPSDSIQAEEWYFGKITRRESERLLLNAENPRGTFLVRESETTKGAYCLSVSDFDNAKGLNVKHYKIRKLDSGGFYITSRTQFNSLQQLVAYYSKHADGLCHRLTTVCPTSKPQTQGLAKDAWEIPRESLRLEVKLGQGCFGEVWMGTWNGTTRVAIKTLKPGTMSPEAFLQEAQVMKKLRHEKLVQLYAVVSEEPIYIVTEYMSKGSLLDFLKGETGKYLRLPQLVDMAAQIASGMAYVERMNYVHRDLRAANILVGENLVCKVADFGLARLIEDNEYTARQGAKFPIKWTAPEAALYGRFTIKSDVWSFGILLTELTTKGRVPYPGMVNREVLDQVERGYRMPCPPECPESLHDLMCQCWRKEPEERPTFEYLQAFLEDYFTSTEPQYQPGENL", "assay": "Inhibition of Src (unknown origin) at 10 uM using poly (Glu, Tyr) 4:1 as substrate after 60 mins by ELISA"}, "MV4-11 [18]": {"tested_on": "MV4-11", "assay": "Induction of apoptosis in human MV4-11 cells assessed as reduction in XIAP level after 24 hrs by Western blot analysis", "assay_type": "functional, cell-based"}, "SW-620": {"tested_on": "SW-620", "assay": "Antiproliferative activity against human SW620 cells after 72 hrs by CCK8 or SRB assay", "assay_type": "functional, cell-based"}, "[19]": {"target": "Transcription intermediary factor 1-alpha (Homo sapiens) (UniProt O15164)", "assay": "Binding affinity to human partial length TRIM24 (P790 to P977 residues) expressed in Escherichia coli BL21 cells assessed as residual binding level at 1 uM measured after 1 hr by quantitative PCR based BROMOscan assay relative to control", "method_in_brief": "(§2)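 Bromodomain panel screen (32 bromodomains) run at 1 μM single concentration; primary binding reported as 'Percent Control', lower values meaning stronger interaction.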"}, "[20]": {"assay": "Cmax in ICR mouse plasma at 50 mg/kg, po administered via gavage measured after 0.25 to 24 hrs by UPLC/MS analysis", "assay_type": "ADME, organism-based", "set-up": "dose 50 mg/kg, route oral", "method_in_brief": "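Male ICR mice dosed orally in 1% DMSO/0.5% HPMC vehicle; plasma or brain drug levels used to derive Tmax, Cmax, AUC0-t, AUC0-inf and T1/2.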"}, "[21]": {"target": "SWI/SNF-related matrix-associated actin-dependent regulator of chromatin subfamily A member 4 (Homo sapiens) (UniProt P51532)", "assay": "Binding affinity to human partial length SMARCA4 (A1448 to S1575 residues) expressed in Escherichia coli BL21 cells assessed as residual binding level at 1 uM measured after 1 hr by quantitative PCR based BROMOscan assay relative to control", "method_in_brief": "as §2"}, "MV4-11 [22]": {"tested_on": "MV4-11", "assay": "Antiproliferative activity against human MV4-11 cells after 72 hrs by CCK8 or SRB assay", "assay_type": "functional, cell-based"}, "[23]": {"assay": "Drug uptake in tumor of Balb/c nude mouse xenografted with human MV4-11 cells at 25 to 50 mg/kg, po measured after 8 hrs", "assay_type": "ADME, organism-based, Neoplasm", "details": "in vivo", "method_in_brief": "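MV4-11 xenografts in BALB/c nude mice given oral compound; drug concentrations in plasma and tumor tissue measured at 1 h and 8 h after dosing.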"}, "[24]": {"target": "Bromodomain adjacent to zinc finger domain protein 2A (Homo sapiens) (UniProt Q9UIF9)", "assay": "Binding affinity to human partial length BAZ2A (M1792 to L1905 residues) expressed in Escherichia coli BL21 cells assessed as residual binding level at 1 uM measured after 1 hr by quantitative PCR based BROMOscan assay relative to control", "method_in_brief": "as §1"}}, "note": "Calls of active or inactive are those of the source. The calls are words filed in the database; no cut-off is given here.", "data": [{"compound": "Cc1ccc(-n2nc(C(=O)N3C[C@@H](C)N[C@@H](C)C3)nc2-c2ccc3c(c2)N(C2CCCC2)[C@H](C)C(=O)N3C)cc1", "values": [{"measurement": "Activity", "setting": "BT-549", "result": "Active"}, {"measurement": "half-life", "setting": "[1]", "result": 5, "unit": "h"}, {"measurement": "Tmax", "setting": "[2]", "result": 0.9, "unit": "h"}, {"measurement": "Activity", "setting": "[3]", "result": "70 to 100", "unit": "%"}, {"measurement": "TGI", "setting": "MV4-11 [4]", "result": "Dose-dependent effect"}, {"measurement": "inhibition", "setting": "[5]", "result": "< 10", "unit": "%"}, {"measurement": "Activity", "setting": "[6]", "result": "70 to 100", "unit": "%"}, {"measurement": "half-life", "setting": "[7]", "result": 9.4, "unit": "h"}, {"measurement": "AUC(0-t)", "setting": "[8]", "result": 1220, "unit": "ng·h/mL"}, {"measurement": "Cmax", "setting": "[9]", "result": 1250, "unit": "ng/mL"}, {"measurement": "inhibition", "setting": "[10]", "result": "Dose-dependent effect"}, {"measurement": "inhibition activity call (active/inactive)", "setting": "[11]", "result": "Active"}, {"measurement": "Activity", "setting": "[12]", "result": "70 to 100", "unit": "%"}, {"measurement": "TDI", "setting": "Cytochrome P450 2D6", "result": "Not Active"}, {"measurement": "microsomal CLint", "setting": "[13]", "result": 28, "unit": "µL/min/mg"}, {"measurement": "Activity", "setting": "RKO", "result": "Active"}, {"measurement": "Cmax", "setting": "[14]", "result": 87.6, "unit": "ng/mL"}, {"measurement": "Activity", "setting": "[15]", "result": "70 to 100", "unit": "%"}, {"measurement": "half-life", "setting": "[16]", "result": 6.3, "unit": "h"}, {"measurement": "inhibition", "setting": "[17]", "result": "Active"}, {"measurement": "Activity", "setting": "MV4-11 [18]", "result": "Dose-dependent effect"}, {"measurement": "Activity", "setting": "SW-620", "result": "Active"}, {"measurement": "Activity", "setting": "[19]", "result": "50 to 70", "unit": "%"}, {"measurement": "Cmax", "setting": "[20]", "result": 4020, "unit": "ng/mL"}, {"measurement": "Activity", "setting": "[21]", "result": "70 to 100", "unit": "%"}, {"measurement": "Activity", "setting": "MV4-11 [22]", "result": "Active"}, {"measurement": "Drug uptake", "setting": "[23]", "result": "Active"}, {"measurement": "Activity", "setting": "[24]", "result": "70 to 100", "unit": "%"}]}]}
